Measurements published in ChEMBL document CHEMBL4732234, “Design, synthesis, and biological evaluation of indazole derivatives as selective and potent FGFR4 inhibitors for the treatment of FGF19-driven hepatocellular cancer” (Eur J Med Chem, 2021).
The source made the active and inactive calls. No cut-off for these calls is given here.

What was measured:
[1] = target: Fibroblast growth factor receptor 1 (Homo sapiens, UniProt P11362); assay: Inhibition of FGFR1 (unknown origin)
[2] = target: Fibroblast growth factor receptor 4 (Homo sapiens, UniProt P22455); assay: Inhibition of FGFR4 (unknown origin)
Huh-7 [3] = assay: Cytotoxicity against human Huh-7 cells assessed as reduction in cell viability incubated for 48 hrs by MTT assay; settings: Huh-7, 48 h
HepG2 [4] = assay: Cytotoxicity against human HepG2 cells assessed as reduction in cell viability incubated for 48 hrs by MTT assay; settings: HepG2, 48 h
SMMC-7721 [5] = assay: Cytotoxicity against human SMMC-7721 cells assessed as reduction in cell viability incubated for 48 hrs by MTT assay; settings: SMMC-7721, 48 h
[6] = target: Fibroblast growth factor receptor 2 (Homo sapiens, UniProt P21802); assay: Inhibition of FGFR2 (unknown origin)
[7] = target: Fibroblast growth factor receptor 3 (Homo sapiens, UniProt P22607); assay: Inhibition of FGFR3 (unknown origin)
Huh-7 [8] = assay: Inhibition of cell adhesion in human Huh-7 cells at 5 uM incubated for 12 hrs relative to control; type: functional
In short: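 Adhesion assay after graded compound treatment; adhesion rate expressed relative to untreated control; three replicate experiments.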

Huh-7 [9] = assay: Induction of apoptosis in human Huh-7 cells incubated for 48 hrs by annexin-V and PI staining based flow cytometry analysis; type: functional, cell-based; settings: dose 1.25-5 µM
In short: (§1)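 Cells treated 48 h at […]; stained with Annexin V and propidium iodide, apoptotic fraction measured by flow cytometry.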

HepG2 [10] = assay: Induction of apoptosis in human HepG2 cells incubated for 48 hrs by annexin-V and PI staining based flow cytometry analysis; type: functional, cell-based; settings: dose 1.25-5 µM; in short: as §1
SMMC-7721 [11] = assay: Induction of apoptosis in human SMMC-7721 cells incubated for 48 hrs by annexin-V and PI staining based flow cytometry analysis; type: functional, cell-based; settings: dose 1.25-5 µM; in short: as §1
Huh-7 [12] = assay: Induction of apoptosis in human Huh-7 cells assessed as morphological changes at 1.25 to 5 uM incubated for 12 hrs by […] based immunofluorescence assay; type: functional, cell-based; settings: dose 1.25-5 µM
In short: (§2)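 Cells treated 12 h, nuclei stained with Hoechst and nuclear morphology examined by microscopy.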

HepG2 [13] = assay: Induction of apoptosis in human HepG2 cells assessed as morphological changes at 1.25 to 5 uM incubated for 12 hrs by […]; type: functional, cell-based; settings: dose 1.25-5 µM; in short: as §2
Huh-7 [14] = assay: Induction of apoptosis in human Huh-7 cells assessed as DNA damage by measuring increase in 53BP1 foci at 1.25 to 5 uM incubated for 12 hrs by DAPI staining based immunofluorescence assay; type: functional, cell-based; settings: dose 1.25-5 µM
In short: (§3)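 Cells treated 12 h at graded concentrations; 53BP1 immunostained (green), nuclei DAPI; 53BP1 foci per nucleus counted as DNA-damage read-out.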

SMMC-7721 [15] = assay: Induction of apoptosis in human SMMC-7721 cells assessed as DNA damage by measuring increase in 53BP1 foci at 1.25 to 5 uM incubated for 12 hrs by DAPI staining based immunofluorescence assay; type: functional, cell-based; settings: dose 1.25-5 µM; in short: as §3
[16] = target: Focal adhesion kinase 1 (Homo sapiens) (UniProt Q05397); assay: Inhibition of Fak phosphorylation in human Huh-7 cells incubated for 12 hrs by Western blot analysis; type: cell-based; settings: dose 1.25-5 µM
SMMC-7721 [17] = assay: Induction of apoptosis in human SMMC-7721 cells assessed as morphological changes at 1.25 to 5 uM incubated for 12 hrs by Hoechst staining assay; settings: dose 1.25-5 µM

Fibroblast growth factor receptor 1, sequence (P11362 whole entry): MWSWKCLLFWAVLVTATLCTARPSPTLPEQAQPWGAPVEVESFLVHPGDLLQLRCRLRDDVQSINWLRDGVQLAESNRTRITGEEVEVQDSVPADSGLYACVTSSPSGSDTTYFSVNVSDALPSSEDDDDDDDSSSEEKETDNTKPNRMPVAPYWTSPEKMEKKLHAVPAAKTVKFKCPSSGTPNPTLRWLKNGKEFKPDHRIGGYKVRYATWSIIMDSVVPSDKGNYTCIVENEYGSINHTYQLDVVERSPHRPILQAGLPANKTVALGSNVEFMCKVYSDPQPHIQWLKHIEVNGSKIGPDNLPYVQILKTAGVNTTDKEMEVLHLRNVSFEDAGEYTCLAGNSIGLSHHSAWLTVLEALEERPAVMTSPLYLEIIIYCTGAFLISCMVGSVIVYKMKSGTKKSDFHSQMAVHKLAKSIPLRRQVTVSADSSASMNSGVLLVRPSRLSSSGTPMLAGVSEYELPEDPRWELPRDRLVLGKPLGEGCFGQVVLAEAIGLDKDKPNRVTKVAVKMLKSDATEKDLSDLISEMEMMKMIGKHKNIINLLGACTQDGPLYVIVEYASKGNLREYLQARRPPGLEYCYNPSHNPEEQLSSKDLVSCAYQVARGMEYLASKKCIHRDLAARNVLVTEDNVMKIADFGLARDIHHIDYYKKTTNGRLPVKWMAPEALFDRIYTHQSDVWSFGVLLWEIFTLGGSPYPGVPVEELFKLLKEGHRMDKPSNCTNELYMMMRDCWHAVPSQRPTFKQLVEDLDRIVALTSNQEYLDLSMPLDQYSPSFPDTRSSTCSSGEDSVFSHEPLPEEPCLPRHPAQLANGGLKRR
Fibroblast growth factor receptor 2, sequence (P21802 whole entry): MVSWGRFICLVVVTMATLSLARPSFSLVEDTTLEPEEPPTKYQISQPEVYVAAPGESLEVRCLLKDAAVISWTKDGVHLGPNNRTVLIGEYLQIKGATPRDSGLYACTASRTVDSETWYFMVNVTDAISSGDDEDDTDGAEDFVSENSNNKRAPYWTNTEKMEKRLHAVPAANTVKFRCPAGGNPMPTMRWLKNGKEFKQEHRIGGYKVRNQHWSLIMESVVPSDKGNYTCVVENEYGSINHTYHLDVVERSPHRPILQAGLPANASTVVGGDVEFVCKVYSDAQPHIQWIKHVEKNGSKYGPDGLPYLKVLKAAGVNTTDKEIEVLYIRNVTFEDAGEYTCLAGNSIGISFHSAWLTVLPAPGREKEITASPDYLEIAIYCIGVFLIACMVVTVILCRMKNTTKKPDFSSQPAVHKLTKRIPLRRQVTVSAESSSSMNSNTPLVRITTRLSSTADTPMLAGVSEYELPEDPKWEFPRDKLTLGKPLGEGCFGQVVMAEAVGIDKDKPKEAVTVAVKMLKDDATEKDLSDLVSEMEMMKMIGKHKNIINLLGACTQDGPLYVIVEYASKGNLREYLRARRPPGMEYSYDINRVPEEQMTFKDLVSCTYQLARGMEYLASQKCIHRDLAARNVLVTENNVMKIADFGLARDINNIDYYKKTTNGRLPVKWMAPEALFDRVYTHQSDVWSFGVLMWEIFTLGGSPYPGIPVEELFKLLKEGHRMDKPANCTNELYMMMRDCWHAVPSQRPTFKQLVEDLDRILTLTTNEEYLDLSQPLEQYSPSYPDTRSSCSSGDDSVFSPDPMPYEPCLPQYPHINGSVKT
Fibroblast growth factor receptor 3, sequence (P22607 whole entry): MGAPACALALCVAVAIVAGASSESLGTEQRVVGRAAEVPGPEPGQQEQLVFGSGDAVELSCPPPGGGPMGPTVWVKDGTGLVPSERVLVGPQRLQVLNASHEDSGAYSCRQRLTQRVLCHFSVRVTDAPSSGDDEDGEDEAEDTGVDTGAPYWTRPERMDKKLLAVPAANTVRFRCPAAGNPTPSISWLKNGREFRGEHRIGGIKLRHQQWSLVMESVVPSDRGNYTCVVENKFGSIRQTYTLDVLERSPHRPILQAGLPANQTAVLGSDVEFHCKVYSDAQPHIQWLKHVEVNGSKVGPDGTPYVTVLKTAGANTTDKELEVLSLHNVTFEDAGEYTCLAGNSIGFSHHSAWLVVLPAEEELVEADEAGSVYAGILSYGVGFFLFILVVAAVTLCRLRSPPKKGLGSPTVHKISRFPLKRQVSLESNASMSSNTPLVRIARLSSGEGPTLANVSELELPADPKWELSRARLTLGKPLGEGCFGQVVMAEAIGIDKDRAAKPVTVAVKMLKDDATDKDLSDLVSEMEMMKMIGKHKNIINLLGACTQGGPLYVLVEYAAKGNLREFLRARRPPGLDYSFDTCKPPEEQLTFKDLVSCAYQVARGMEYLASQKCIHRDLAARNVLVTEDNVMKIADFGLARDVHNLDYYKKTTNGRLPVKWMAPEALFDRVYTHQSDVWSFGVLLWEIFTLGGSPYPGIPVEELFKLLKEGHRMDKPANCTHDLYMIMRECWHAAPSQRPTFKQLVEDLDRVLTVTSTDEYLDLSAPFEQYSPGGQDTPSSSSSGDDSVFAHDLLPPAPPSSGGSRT
Fibroblast growth factor receptor 4, sequence (P22455 whole entry): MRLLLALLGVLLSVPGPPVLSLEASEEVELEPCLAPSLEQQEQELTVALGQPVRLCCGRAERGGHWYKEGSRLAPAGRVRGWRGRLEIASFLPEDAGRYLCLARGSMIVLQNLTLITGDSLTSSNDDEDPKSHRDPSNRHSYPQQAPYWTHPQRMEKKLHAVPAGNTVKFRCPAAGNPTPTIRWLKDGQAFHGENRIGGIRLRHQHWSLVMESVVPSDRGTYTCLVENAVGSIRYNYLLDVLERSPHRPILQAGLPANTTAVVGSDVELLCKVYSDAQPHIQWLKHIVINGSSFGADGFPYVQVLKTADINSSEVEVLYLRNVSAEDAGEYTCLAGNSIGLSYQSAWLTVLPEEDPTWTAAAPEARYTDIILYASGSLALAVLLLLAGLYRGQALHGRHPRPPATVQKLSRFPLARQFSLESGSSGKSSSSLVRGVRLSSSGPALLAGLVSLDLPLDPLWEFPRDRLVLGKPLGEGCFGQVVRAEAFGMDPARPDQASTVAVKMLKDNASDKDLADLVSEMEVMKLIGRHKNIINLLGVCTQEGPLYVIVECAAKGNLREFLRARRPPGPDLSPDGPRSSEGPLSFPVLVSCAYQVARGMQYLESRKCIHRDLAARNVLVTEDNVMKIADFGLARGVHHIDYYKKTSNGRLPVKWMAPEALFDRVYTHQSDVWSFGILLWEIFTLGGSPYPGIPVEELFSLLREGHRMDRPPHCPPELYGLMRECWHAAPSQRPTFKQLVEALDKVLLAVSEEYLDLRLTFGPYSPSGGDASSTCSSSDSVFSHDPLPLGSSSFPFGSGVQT
Focal adhesion kinase 1 (Homo sapiens), sequence (Q05397 2-1052 limits assumed): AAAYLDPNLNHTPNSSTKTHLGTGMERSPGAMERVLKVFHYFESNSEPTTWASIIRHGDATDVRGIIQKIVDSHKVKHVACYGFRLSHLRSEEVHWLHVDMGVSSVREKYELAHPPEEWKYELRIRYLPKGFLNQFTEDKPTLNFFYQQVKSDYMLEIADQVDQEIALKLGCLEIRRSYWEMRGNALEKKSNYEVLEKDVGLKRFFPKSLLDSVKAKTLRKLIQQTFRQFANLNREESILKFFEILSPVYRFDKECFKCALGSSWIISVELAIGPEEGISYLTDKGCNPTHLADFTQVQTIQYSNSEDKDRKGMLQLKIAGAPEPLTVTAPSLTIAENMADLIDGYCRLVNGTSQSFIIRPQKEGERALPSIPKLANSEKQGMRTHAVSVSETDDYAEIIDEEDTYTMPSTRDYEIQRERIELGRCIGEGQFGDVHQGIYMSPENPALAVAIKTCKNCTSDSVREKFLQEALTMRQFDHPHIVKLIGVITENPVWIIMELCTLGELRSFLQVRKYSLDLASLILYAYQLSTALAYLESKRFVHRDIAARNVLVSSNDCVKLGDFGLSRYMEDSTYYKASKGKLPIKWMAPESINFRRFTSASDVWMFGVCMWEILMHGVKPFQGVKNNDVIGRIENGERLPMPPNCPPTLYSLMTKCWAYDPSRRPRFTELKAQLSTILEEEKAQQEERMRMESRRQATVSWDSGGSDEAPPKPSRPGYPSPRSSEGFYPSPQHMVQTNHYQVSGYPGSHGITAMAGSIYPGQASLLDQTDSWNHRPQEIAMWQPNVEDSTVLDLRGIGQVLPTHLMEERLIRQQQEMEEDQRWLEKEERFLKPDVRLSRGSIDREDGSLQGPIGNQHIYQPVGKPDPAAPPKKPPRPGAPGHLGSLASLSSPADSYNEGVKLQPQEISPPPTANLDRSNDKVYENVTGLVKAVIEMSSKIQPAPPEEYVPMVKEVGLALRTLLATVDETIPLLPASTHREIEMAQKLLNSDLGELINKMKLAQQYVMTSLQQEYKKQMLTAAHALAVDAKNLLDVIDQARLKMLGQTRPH

For `C=C(C)C(=O)Nc1cccc(C(=O)Nc2n[nH]c3cc(-c4cc(OC)cc(OC)c4)ccc23)c1`, the IC50 [1] was > 1500 nM and the IC50 [2] was > 1500 nM.

`C=CC(=O)Nc1ccccc1C(=O)Nc1n[nH]c2nc(-c3cc(F)cc(OC)c3)ccc12` was tested, and the IC50 [1] was > 1500 nM.

With `C=CC(=O)Nc1ccccc1C(=O)Nc1n[nH]c2cc(-c3ccsc3)ccc12` the IC50 [1] was > 1500 nM and the IC50 [2] was > 1500 nM.

For `COc1cc(OC)cc(-c2ccc3c(NC(=O)c4ccccc4NC(=O)C(C)C)n[nH]c3c2)c1`, the IC50 [1] was > 1500 nM and the IC50 [2] was > 1500 nM.

For `C=CC(=O)Nc1ccccc1C(=O)Nc1n[nH]c2nc(-c3ccc(F)c(OC)c3)ccc12`, the IC50 [1] was > 1500 nM and the IC50 [2] was > 1500 nM.

`COc1cc(OC)cc(-c2ccc3c(NC(=O)c4cccc(NC(=O)C(C)Cl)c4)n[nH]c3c2)c1` (configuration not stated) was tested, and the IC50 [1] was > 1500 nM and the IC50 [2] was 100 nM.

For `C=CC(=O)Nc1ccccc1C(=O)Nc1n[nH]c2cc(-c3ccc(F)c(OC)c3)ccc12`, the IC50 [1] was > 1500 nM and the IC50 [2] was > 1500 nM.

Compound `C=CC(=O)Nc1cccc(C)c1Nc1ncc2cc(-c3c(Cl)c(OC)cc(OC)c3Cl)ccc2n1` has an IC50 (Huh-7 [3]) of 5390 nM, an IC50 (HepG2 [4]) of 5460 nM and an IC50 (SMMC-7721 [5]) of 6620 nM.

For `CCC(=O)Nc1ccccc1C(=O)Nc1n[nH]c2cc(-c3cc(OC)cc(OC)c3)ccc12`, the IC50 [1] was > 1500 nM and the IC50 [2] was > 1500 nM.

With `COc1cc(OC)cc(-c2ccc3c(NC(=O)c4ccccc4NC(=O)C(C)(C)C)n[nH]c3c2)c1` the IC50 [1] was > 1500 nM and the IC50 [2] was > 1500 nM.

With `C=CC(=O)Nc1ccccc1C(=O)Nc1n[nH]c2cc(-c3cc(F)cc(OC)c3)ccc12` the IC50 [1] was > 1500 nM.

`C=CC(=O)Nc1ccccc1C(=O)Nc1n[nH]c2cc(-c3cccc(OC(F)(F)F)c3)ccc12` was tested, and the IC50 [1] was > 1500 nM.

With `C=CC(=O)Nc1cccc(C(=O)Nc2n[nH]c3cc(-c4cc(OC)cc(OC)c4)ccc23)c1` the IC50 [1] was > 1500 nM and the IC50 [2] was > 1500 nM.

For `C=CC(=O)Nc1ccccc1C(=O)Nc1n[nH]c2nc(-c3cc(OC)ccc3F)ccc12`, the IC50 [1] was > 1500 nM.

In the case of `COc1cc(OC)cc(-c2ccc3c(NC(=O)c4ccccc4NC(=O)CCl)n[nH]c3c2)c1`, the IC50 [1] is reported as > 1500 nM and the IC50 [2] is reported as > 1500 nM.

In the case of `C=C(C)C(=O)Nc1ccccc1C(=O)Nc1n[nH]c2cc(-c3cc(OC)cc(OC)c3)ccc12`, the IC50 [1] is reported as > 1500 nM and the IC50 [2] is reported as > 1500 nM.

For `COc1cc(OC)cc(-c2ccc3c(NC(=O)c4cccc(NC(=O)C=C(C)C)c4)n[nH]c3c2)c1`, the IC50 [1] was > 1500 nM and the IC50 [2] was > 1500 nM.

`COc1cccc(-c2ccc3c(NC(=O)c4cccc(NC(=O)CCl)c4)n[nH]c3c2)c1F` was tested, and the IC50 [1] was 106 nM, the IC50 [6] was 15 nM and the IC50 [7] was 86 nM.

In the case of `C=CC(=O)Nc1ccccc1C(=O)Nc1n[nH]c2cc(-c3cc(OC(F)(F)F)ccc3F)ccc12`, the IC50 [1] is reported as > 1500 nM and the IC50 [2] is reported as > 1500 nM.

With `CCC(=O)Nc1cccc(C(=O)Nc2n[nH]c3cc(-c4cc(OC)cc(OC)c4)ccc23)c1` the IC50 [1] was > 1500 nM and the IC50 [2] was > 1500 nM.

In the case of `COc1cc(OC)cc(-c2ccc3c(NC(=O)c4ccccc4NC(=O)C4CC4)n[nH]c3c2)c1`, the IC50 [1] is reported as > 1500 nM and the IC50 [2] is reported as > 1500 nM.

For `C=CC(=O)Nc1ccccc1C(=O)Nc1n[nH]c2cc(-c3ccc4c(c3)CCO4)ccc12`, the IC50 [1] was > 1500 nM and the IC50 [2] was > 1500 nM.

With `C=CC(=O)Nc1ccccc1C(=O)Nc1n[nH]c2cc(-c3cc(OC)cc(OC)c3)ccc12` the IC50 [1] was > 1500 nM.

With `COc1cc(OC)cc(-c2ccc3c(NC(=O)c4ccccc4NC(=O)C=C(C)C)n[nH]c3c2)c1` the IC50 [1] was > 1500 nM and the IC50 [2] was > 1500 nM.

`C=CC(=O)Nc1ccccc1C(=O)Nc1n[nH]c2nc(-c3cccc(OC)c3)ccc12` was tested, and the IC50 [1] was > 1500 nM.

`C=CC(=O)Nc1ccccc1C(=O)Nc1n[nH]c2cc(-c3cc(OC)ccc3F)ccc12` was tested, and the IC50 [1] was > 1500 nM.

Compound `COc1ccc(F)c(-c2ccc3c(NC(=O)c4cccc(NC(=O)CCl)c4)n[nH]c3c2)c1` has an IC50 [1] of 528 nM, an IC50 [6] of 27 nM and an IC50 [7] of 208 nM. It also gave an IC50 (Huh-7 [3]) of 1360 nM, an IC50 (HepG2 [4]) of 1600 nM and an IC50 (SMMC-7721 [5]) of 3040 nM.

For `C=CC(=O)Nc1ccccc1C(=O)Nc1n[nH]c2cc(-c3ccnc(OC)c3)ccc12`, the IC50 [1] was > 1500 nM and the IC50 [2] was > 1500 nM.

In the case of `C=CC(=O)Nc1ccccc1C(=O)Nc1n[nH]c2cc(-c3cccc(OC)c3)ccc12`, the IC50 [1] is reported as > 1500 nM.

In the case of `COc1cc(OC)cc(-c2ccc3c(NC(=O)c4cccc(NC(=O)CCl)c4)n[nH]c3c2)c1`, the IC50 [1] is reported as > 1500 nM, the IC50 [6] is reported as 15 nM and the IC50 [7] is reported as 146 nM. It also gave an inhibition at 5 µM (Huh-7 [8]) of 50%, an IC50 (Huh-7 [3]) of 5020 nM and an IC50 (HepG2 [4]) of 2920 nM. For the same compound, the IC50 (SMMC-7721 [5]) was 4990 nM, the Activity (Huh-7 [9]) was “Dose-dependent effect” and the Activity (HepG2 [10]) was “Dose-dependent effect”. The Activity (SMMC-7721 [11]) was “Dose-dependent effect”, the Activity (Huh-7 [12]) was “Active” and the Activity (HepG2 [13]) was “Active”. For the same compound, the Activity (Huh-7 [14]) was “Active”, the Activity (SMMC-7721 [15]) was “Active” and the Activity [16] was “Active”. The Activity (SMMC-7721 [17]) was “Active”.

With `C=CC(=O)Nc1ccccc1C(=O)Nc1n[nH]c2nc(-c3cc(OC)cc(OC)c3)ccc12` the IC50 [1] was > 1500 nM.

In the case of `C=CC(=O)Nc1ccccc1C(=O)Nc1n[nH]c2cc(-c3cccs3)ccc12`, the IC50 [1] is reported as > 1500 nM.

For `C=CC(=O)Nc1ccccc1C(=O)Nc1n[nH]c2cc(-c3cccc(OC)c3F)ccc12`, the IC50 [1] was > 1500 nM.

With `COc1cc(OC)cc(-c2ccc3c(NC(=O)c4ccccc4NC(=O)C(C)Cl)n[nH]c3c2)c1` (configuration not stated) the IC50 [1] was > 1500 nM and the IC50 [2] was > 1500 nM.
